Assay results reported in ChEMBL document CHEMBL4270530, “Surmounting the resistance against EGFR inhibitors through the development of thieno[2,3-d]pyrimidine-based dual EGFR/HER2 inhibitors” (Eur J Med Chem, 2018).

Experiments:
A-431 = assay: Cytotoxicity against human A431 cells over expressing EGFR assessed as reduction in cell viability after 72 hrs by sulforhodamine B assay; format: functional, cell-based; settings: A-431, 72 h
Outline: (§1)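 Cells seeded and grown 24 h, then exposed to 0.1% DMSO vehicle or 0.3125-20 μM compound for 72 h. Fixed with ice-cold 50% TCA (1 h, 4 °C), stained with 0.4% SRB 30 min at room temperature, dye solubilized in 10 mM tris base pH 10.5, OD read at 560 nm. Survival fraction = OD treated/OD vehicle; IC50 from triplicates of at least two independent experiments, mean ± SD.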

MDA-MB-361 = assay: Cytotoxicity against human MDA-MB-361 cells over expressing HER2 assessed as reduction in cell viability after 72 hrs by sulforhodamine B assay; format: functional, cell-based; settings: MDA-MB-361, 72 h; outline: as §1
CCRF-CEM = assay: Growth inhibition of human CCRF-CEM cells assessed as cell growth at 10 uM incubated for 48 hrs by sulforhodamine B assay relative to control; format: functional; settings: read-out: Activity
Outline: (§2)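 NCI-60 one-dose screen run by the NCI Developmental Therapeutics Program at a single 10 µM concentration; growth percent read from the one-dose mean graph.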

A549 = assay: Growth inhibition of human A549/ATCC cells assessed as cell growth at 10 uM incubated for 48 hrs by sulforhodamine B assay relative to control; format: functional; settings: A549, 48 h, read-out: Activity; outline: as §2
HOP-92 = assay: Growth inhibition of human HOP92 cells assessed as cell growth at 10 uM incubated for 48 hrs by sulforhodamine B assay relative to control; format: functional; settings: HOP-92, 48 h, read-out: Activity; outline: as §2
NCI-H226 = assay: Growth inhibition of human NCI-H226 cells assessed as cell growth at 10 uM incubated for 48 hrs by sulforhodamine B assay relative to control; format: functional; settings: NCI-H226, 48 h, read-out: Activity; outline: as §2
NCI-H23 = assay: Growth inhibition of human NCI-H23 cells assessed as cell growth at 10 uM incubated for 48 hrs by sulforhodamine B assay relative to control; format: functional; settings: NCI-H23, 48 h, read-out: Activity; outline: as §2
HCT-116 = assay: Growth inhibition of human HCT116 cells assessed as cell growth at 10 uM incubated for 48 hrs by sulforhodamine B assay relative to control; format: functional; settings: HCT-116, 48 h, read-out: Activity; outline: as §2
HCT-15 = assay: Growth inhibition of human HCT15 cells assessed as cell growth at 10 uM incubated for 48 hrs by sulforhodamine B assay relative to control; format: functional; settings: HCT-15, 48 h, read-out: Activity; outline: as §2
HT-29 = assay: Growth inhibition of human HT-29 cells assessed as cell growth at 10 uM incubated for 48 hrs by sulforhodamine B assay relative to control; format: functional; settings: HT-29, 48 h, read-out: Activity; outline: as §2
KM12 = assay: Growth inhibition of human KM12 cells assessed as cell growth at 10 uM incubated for 48 hrs by sulforhodamine B assay relative to control; format: functional; settings: KM12, 48 h, read-out: Activity; outline: as §2
SW-620 = assay: Growth inhibition of human SW620 cells assessed as cell growth at 10 uM incubated for 48 hrs by sulforhodamine B assay relative to control; format: functional; settings: SW-620, 48 h, read-out: Activity
Outline: (§3)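 NCI-60 single-dose screen at 10 µM run by the NCI Developmental Therapeutics Program; growth percent read from the one-dose mean graph, with percent inhibition approximated from those growth-percent values.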

SF-295 = assay: Growth inhibition of human SF295 cells assessed as cell growth at 10 uM incubated for 48 hrs by sulforhodamine B assay relative to control; format: functional; settings: SF-295, 48 h, read-out: Activity; outline: as §2
SNB-19 = assay: Growth inhibition of human SNB19 cells assessed as cell growth at 10 uM incubated for 48 hrs by sulforhodamine B assay relative to control; format: functional; settings: SNB-19, 48 h, read-out: Activity; outline: as §2
U-251 = assay: Growth inhibition of human U251 cells assessed as cell growth at 10 uM incubated for 48 hrs by sulforhodamine B assay relative to control; format: functional; settings: U-251, 48 h, read-out: Activity; outline: as §3
SK-MEL-2 = assay: Growth inhibition of human SK-MEL-2 cells assessed as cell growth at 10 uM incubated for 48 hrs by sulforhodamine B assay relative to control; format: functional; settings: SK-MEL-2, 48 h, read-out: Activity; outline: as §2
SK-MEL-28 = assay: Growth inhibition of human SK-MEL-28 cells assessed as cell growth at 10 uM incubated for 48 hrs by sulforhodamine B assay relative to control; format: functional; settings: SK-MEL-28, 48 h, read-out: Activity; outline: as §2
SK-MEL-5 = assay: Growth inhibition of human SK-MEL-5 cells assessed as cell growth at 10 uM incubated for 48 hrs by sulforhodamine B assay relative to control; format: functional; settings: SK-MEL-5, 48 h, read-out: Activity; outline: as §2
OVCAR-5 = assay: Growth inhibition of human OVCAR5 cells assessed as cell growth at 10 uM incubated for 48 hrs by sulforhodamine B assay relative to control; format: functional; settings: OVCAR-5, 48 h, read-out: Activity; outline: as §2
OVCAR-8 = assay: Growth inhibition of human OVCAR8 cells assessed as cell growth at 10 uM incubated for 48 hrs by sulforhodamine B assay relative to control; format: functional; settings: OVCAR-8, 48 h, read-out: Activity; outline: as §2
NCI/ADR-RES = assay: Growth inhibition of human NCI/ADR-RES cells assessed as cell growth at 10 uM incubated for 48 hrs by sulforhodamine B assay relative to control; format: functional; settings: read-out: Activity; outline: as §2
SK-OV-3 = assay: Growth inhibition of human SKOV3 cells at 10 uM incubated for 48 hrs by sulforhodamine B assay relative to control; format: functional; settings: SK-OV-3, 48 h, read-out: GI; outline: as §2
786-0 = assay: Growth inhibition of human 786-0 cells assessed as cell growth at 10 uM incubated for 48 hrs by sulforhodamine B assay relative to control; format: functional; settings: 786-0, 48 h, read-out: Activity; outline: as §2
PC-3 = assay: Growth inhibition of human PC3 cells assessed as cell growth at 10 uM incubated for 48 hrs by sulforhodamine B assay relative to control; format: functional; settings: PC-3, 48 h, read-out: Activity; outline: as §2
DU-145 = assay: Growth inhibition of human DU145 cells assessed as cell growth at 10 uM incubated for 48 hrs by sulforhodamine B assay relative to control; format: functional; settings: DU-145, 48 h, read-out: Activity; outline: as §2
T47D = assay: Growth inhibition of human T47D cells assessed as cell growth at 10 uM incubated for 48 hrs by sulforhodamine B assay relative to control; format: functional; settings: read-out: Activity; outline: as §3

SMILES | IC50 (A-431) [µM] | IC50 (MDA-MB-361) [µM] | growth at 10 µM (CCRF-CEM) [%] | growth at 10 µM (A549) [%] | growth at 10 µM (HOP-92) [%] | growth at 10 µM (NCI-H226) [%] | growth at 10 µM (NCI-H23) [%] | growth at 10 µM (HCT-116) [%] | growth at 10 µM (HCT-15) [%] | growth at 10 µM (HT-29) [%] | growth at 10 µM (KM12) [%] | growth at 10 µM (SW-620) [%] | growth at 10 µM (SF-295) [%] | growth at 10 µM (SNB-19) [%] | growth at 10 µM (U-251) [%] | growth at 10 µM (SK-MEL-2) [%] | growth at 10 µM (SK-MEL-28) [%] | growth at 10 µM (SK-MEL-5) [%] | growth at 10 µM (OVCAR-5) [%] | growth at 10 µM (OVCAR-8) [%] | also measured
Nc1ccc(-c2cc3c(Nc4ccc(OCc5cccc(F)c5)c(Cl)c4)ncnc3s2)cc1 | 9.76 | 5.7 | 23.9 | 21.2 | 45.8 | 53.5 | 68.6 | 50.7 | 32.9 | 84.5 | 24 | 74.1 | 47.8 | 77.3 | 57 | 25.4 | 39.2 | 57.7 | 77.9 | 63.1 | growth at 10 µM (NCI/ADR-RES): 50.4%; inhibition of growth at 10 µM (SK-OV-3): 100%; growth at 10 µM (786-0): 37.2%; growth at 10 µM (PC-3): 29.6%; growth at 10 µM (DU-145): 36.9%; growth at 10 µM (T47D): 15.4%
O=[N+]([O-])c1ccc(-c2cc3c(Nc4ccc(OCc5cccc(F)c5)c(Cl)c4)ncnc3s2)cc1 | 11 | 7.5 | 68.6 | 51.4 | 82.1 | 86.4 | 73.1 | 60.2 | 63.4 | 66.9 | 80 | 93.5 | 69.7 | 68 | 55.1 | 86.2 | 110 | 92.8 | 101 | 70.3 | growth at 10 µM (NCI/ADR-RES): 80.5%; inhibition of growth at 10 µM (SK-OV-3): 0%; growth at 10 µM (786-0): 95.4%; growth at 10 µM (PC-3): 54.1%; growth at 10 µM (DU-145): 82.1%; growth at 10 µM (T47D): 76.6%
